From PubChem BioAssay AID624010 (Broad Institute, 2012)

Target: Scavenger receptor class B member 1 (Mus musculus) (UniProt Q61009)
Test: inhibition of C384S mSR-BI lipid uptake – cell-based, C384S mutant, scintillation, dry powder, mechanism study for SR-BI HDL uptake inhibitor project, dose response (AID 624010)
Conditions: CHO ldlA C384S mSR-BI, [3H]CE-HDL uptake
In short: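 Material: CHO cells without LDL receptor, expressing C384S mutant mouse SR-BI / Reagent: [3H]CE-HDL / Compound: 0.5% DMSO final / Schedule: 1 h compound preincubation, then 2 h HDL uptake, 37 °C / Detection: liquid scintillation counting of cell-associated tritium / Control set: unlabeled HDL excess (40-fold) and no-compound wells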

Scavenger receptor class B member 1 (Mus musculus), sequence (Q61009 whole entry C384S): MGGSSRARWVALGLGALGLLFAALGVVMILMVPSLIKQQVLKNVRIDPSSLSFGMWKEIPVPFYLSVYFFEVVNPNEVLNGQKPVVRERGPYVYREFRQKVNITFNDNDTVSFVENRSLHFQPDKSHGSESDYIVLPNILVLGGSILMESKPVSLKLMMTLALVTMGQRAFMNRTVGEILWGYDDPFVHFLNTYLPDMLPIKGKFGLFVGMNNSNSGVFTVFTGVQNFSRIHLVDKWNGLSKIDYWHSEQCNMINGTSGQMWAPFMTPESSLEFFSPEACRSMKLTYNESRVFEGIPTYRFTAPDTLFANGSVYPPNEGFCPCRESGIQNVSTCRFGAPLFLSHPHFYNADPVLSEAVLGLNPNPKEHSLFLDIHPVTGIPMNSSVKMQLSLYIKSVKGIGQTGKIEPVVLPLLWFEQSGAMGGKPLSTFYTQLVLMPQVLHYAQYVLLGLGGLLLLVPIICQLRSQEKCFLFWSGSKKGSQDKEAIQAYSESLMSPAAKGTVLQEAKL

AC50: 500 nM
SMILES: CC(C)NC(=O)Nc1ccc2c(c1)C(=O)N([C@H](C)CO)C[C@@H](C)[C@H](CN(C)S(=O)(=O)c1ccc(Cl)cc1)O2
